ChEMBL document CHEMBL1159118, “The effect of backbone cyclization on PK/PD properties of bioactive peptide-peptoid hybrids: the melanocortin agonist paradigm” (Bioorg Med Chem, 2010)
pEC50: −log10 of the molar value. Numbered stars: 1 amine (or outer) side, 2 acyl side, 3 side chain; on linkers, the order of the positions; unused ones are H or OH. Bridge positions count the residues as written; N and C are the ends. Square brackets hold non-standard residues; d marks the D form. Peptide text beside a SMILES is read from it. N(2-Aminoethyl)Gly = O=C(CN(CCN[*:3])[*:1])[*:2]; Adipoyl = O=C(CCCCC(=O)[*:2])[*:1]; Glutaryl = O=C(CCCC(=O)[*:2])[*:1]; Suc = O=C(CCC(=O)[*:2])[*:1]; Nphe = O=C(O)CNCc1ccccc1

Columns and labels:
[1] = target: Melanocyte-stimulating hormone receptor (Mus musculus, UniProt Q01727); assay: Agonist activity at mouse MC1R expressed in HEK293 cells by beta-galactosidase reporter gene assay; assay type: functional, cell-based
Melanocyte-stimulating hormone receptor, sequence (Q01727 whole entry): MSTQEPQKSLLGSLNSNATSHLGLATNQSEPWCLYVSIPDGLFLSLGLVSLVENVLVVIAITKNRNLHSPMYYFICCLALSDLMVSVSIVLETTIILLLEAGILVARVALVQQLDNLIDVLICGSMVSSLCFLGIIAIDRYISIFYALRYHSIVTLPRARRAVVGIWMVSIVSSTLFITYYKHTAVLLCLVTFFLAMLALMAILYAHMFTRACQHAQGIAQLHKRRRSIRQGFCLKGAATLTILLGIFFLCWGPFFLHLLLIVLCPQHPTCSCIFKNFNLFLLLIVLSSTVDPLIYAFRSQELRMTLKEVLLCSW

[2] = target: Melanocortin receptor 5 (Mus musculus, UniProt P41149); assay: Agonist activity at mouse MC5R expressed in HEK293 cells by beta-galactosidase reporter gene assay; assay type: functional, cell-based
Melanocortin receptor 5, sequence (P41149 whole entry): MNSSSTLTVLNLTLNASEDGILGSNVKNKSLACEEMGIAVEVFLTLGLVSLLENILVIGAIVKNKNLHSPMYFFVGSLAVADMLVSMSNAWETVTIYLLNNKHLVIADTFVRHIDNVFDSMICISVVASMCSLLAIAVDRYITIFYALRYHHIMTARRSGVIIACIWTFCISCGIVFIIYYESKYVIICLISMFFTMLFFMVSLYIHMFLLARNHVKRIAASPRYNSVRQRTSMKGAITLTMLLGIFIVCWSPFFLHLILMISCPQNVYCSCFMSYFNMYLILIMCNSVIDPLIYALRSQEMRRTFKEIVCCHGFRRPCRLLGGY

[3] = target: Melanocortin receptor 4 (Mus musculus, UniProt P56450); assay: Agonist activity at mouse MC4R expressed in HEK293 cells by beta-galactosidase reporter gene assay; assay type: functional, cell-based
Melanocortin receptor 4, sequence (P56450 whole entry): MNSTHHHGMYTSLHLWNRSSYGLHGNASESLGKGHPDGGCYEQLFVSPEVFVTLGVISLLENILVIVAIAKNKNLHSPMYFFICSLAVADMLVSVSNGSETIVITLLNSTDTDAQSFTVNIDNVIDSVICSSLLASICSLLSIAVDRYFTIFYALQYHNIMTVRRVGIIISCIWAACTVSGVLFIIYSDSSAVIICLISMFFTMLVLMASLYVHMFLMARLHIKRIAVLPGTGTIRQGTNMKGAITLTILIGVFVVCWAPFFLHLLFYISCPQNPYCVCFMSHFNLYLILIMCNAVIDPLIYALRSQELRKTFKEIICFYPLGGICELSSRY

[4] = tested on: Caco-2; assay: Ratio of Papp for mannitol to Papp for drug in permeability across apical to basolateral side of human Caco-2 cells; assay type: ADME, cell-based
[5] = (§1) Metabolic stability in rat serum assessed as drug degradation after 4 hrs; assay type: ADME, cell-free; conditions: read-out: Activity
[6] = target: Melanocortin receptor 3 (Mus musculus, UniProt P33033); assay: Agonist activity at mouse MC3R expressed in HEK293 cells by beta-galactosidase reporter gene assay; assay type: functional, cell-based
Melanocortin receptor 3, sequence (P33033 whole entry): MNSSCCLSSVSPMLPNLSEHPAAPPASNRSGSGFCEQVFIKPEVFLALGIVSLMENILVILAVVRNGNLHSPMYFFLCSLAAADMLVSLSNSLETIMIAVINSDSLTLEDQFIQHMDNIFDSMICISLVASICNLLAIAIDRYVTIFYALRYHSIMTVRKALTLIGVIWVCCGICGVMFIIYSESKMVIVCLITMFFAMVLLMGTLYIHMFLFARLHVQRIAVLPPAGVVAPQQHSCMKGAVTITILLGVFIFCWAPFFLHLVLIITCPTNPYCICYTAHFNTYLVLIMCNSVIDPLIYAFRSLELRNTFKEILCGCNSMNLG

[7] = Membrane binding affinity to synthetic dimyristoylphosphatidylcholine/polydiacetylene vesicles assessed as colorimetric response by colorimetric assay; design: concentration or dose not given beside the values
Outline: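 Peptide added from 0.4 mg/mL stock to vesicles (0.5 mM total lipids, 25 mM Tris-base pH 8), diluted with water; UV–vis absorbance at 640 and 500 nm; %CR = [(PB0 − PBI)/PB0] × 100, PB = Ablue/(Ablue + Ared); duplicates.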

[8] = Metabolic stability in Wistar rat brush border membrane vesicles assessed as drug degradation up to 90 mins by HPLC; assay type: ADME, cell membranes; conditions: read-out: Activity
Outline: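 Brush border membrane vesicles from duodenum, jejunum and upper ileum of male Wistar rats (200–250 g), Ca2+ precipitation, 13–18-fold marker-enzyme enrichment. Compound incubated with BBMVs at 37 °C for 90 min; duplicate samples at 0, 15, 30, 45, 60, 90 min, quenched 1:1 with ice-cold methanol, centrifuged, analysed by HPLC.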

[9] = (§2) Metabolic stability in rat serum assessed as drug degradation after 1 hr; assay type: ADME, cell-free; conditions: read-out: Activity
Outline: (§3)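 Incubation in rat serum, sampled at 0, 1, 2 and 5 h; degradation relative to initial concentration.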

[10] = tested on: Serum; assay: as §2; assay type: ADME, cell-free; conditions: 1 h; outline: as §3
[11] = tested on: Serum; assay: as §1; assay type: ADME, cell-free; conditions: 4 h
[12] = tested on: Serum; assay: Metabolic stability in rat serum assessed as drug remaining after 3 hrs; assay type: ADME, cell-free
[13] = target: Melanocortin receptor 4 (Mus musculus) (UniProt P56450); assay: Agonist activity at mouse MC4R expressed in HEK293 cells at 100 uM by beta-galactosidase reporter gene assay relative to control; assay type: functional, cell-based
Melanocortin receptor 4 (Mus musculus), sequence (P56450 whole entry): as the sequence (P56450 whole entry) above
Outline: (§4)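 CRE/β-galactosidase reporter in HEK-293 cells stably expressing the mouse receptor; 6 h peptide exposure with 0.1 mM IBMX; ONPG read at OD 405 nm, normalized to protein content and forskolin (10–4 M) response; % stimulation at highest concentration tested, relative to control; ≥3 independent experiments.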

[14] = target: Melanocortin receptor 3 (Mus musculus) (UniProt P33033); assay: Agonist activity at mouse MC3R expressed in HEK293 cells at 100 uM by beta-galactosidase reporter gene assay relative to control; assay type: functional, cell-based; outline: as §4
Melanocortin receptor 3 (Mus musculus), sequence (P33033 whole entry): as the sequence (P33033 whole entry) above

| pEC50 [1] | pEC50 [2] | pEC50 [3] | pEC50 [6] | Activity [7] [%] | metabolised at 1.5 h [8] [%] | Compound | also measured |
| --- | --- | --- | --- | --- | --- | --- | --- |
| 6.66 | 6.51 | 6.19 | < 7.00 | 89 | 5 | N=C(N)NCCC[C@@H]1NC(=O)[C@@H](Cc2ccccc2)NC(=O)CN(Cc2ccccc2)C(=O)CCCC(=O)NCCN(CC(N)=O)C(=O)[C@H](Cc2c[nH]c3ccccc23)NC1=O | Ratio [4]: 3; metabolised at 4 h [5]: > 40% |
| 6.30 | 6.84 | 7.15 | 4.92 | – | – | NC(=O)[C@H](Cc1c[nH]c2ccccc12)NC(=O)[C@H](CCCN=C(N)N)NC(=O)[C@@H](Cc1ccccc1)NC(=O)[C@@H](N)Cc1ccccc1 | – |
| 4.93 | 5.46 | 5.01 | < 7.00 | 31 | 20 | CC(=O)NCC(=O)N(CC(=O)N[C@H](Cc1ccccc1)C(=O)N[C@@H](CCCNC(=N)N)C(=O)N[C@@H](Cc1c[nH]c2ccccc12)C(=O)NCC(N)=O)Cc1ccccc1 | metabolised at 1 h [9]: 50% |
| 6.42 | 5.78 | 5.86 | < 7.00 | < 30 | 5 | N=C(N)NCCC[C@@H]1NC(=O)[C@@H](Cc2ccccc2)NC(=O)CN(Cc2ccccc2)C(=O)CCC(=O)NCCN(CC(N)=O)C(=O)[C@H](Cc2c[nH]c3ccccc23)NC1=O | Stability [10]: Stable; Activity [11]: Stable; Stability [12]: Stable |
| 6.92 | 8.09 | 7.31 | 5.14 | 90 | 5 | N=C(N)NCCC[C@@H]1NC(=O)[C@@H](Cc2ccccc2)NC(=O)CN(Cc2ccccc2)C(=O)CCCCC(=O)NCCN(CC(N)=O)C(=O)[C@H](Cc2c[nH]c3ccccc23)NC1=O | metabolised at 4 h [5]: > 40% |
| 5.93 | 6.31 | 5.48 | < 7.00 | – | 5 | NC(=O)CN1CCNC(=O)CCCCC(=O)N[C@@H](Cc2ccccc2)C(=O)N(Cc2ccccc2)CC(=O)N[C@@H](CCCN=C(N)N)C(=O)N[C@@H](Cc2c[nH]c3ccccc23)C1=O (F[Nphe]RW[N(2-Aminoethyl)Gly]-NH2; linker N-5 via Adipoyl) | – |
| – | – | – | – | < 30 | – | N=C(N)NCCC[C@@H]1NC(=O)CN(Cc2ccccc2)C(=O)[C@H](Cc2ccccc2)NC(=O)CCCCC(=O)NCCN(CC(N)=O)C(=O)[C@H](Cc2c[nH]c3ccccc23)NC1=O (F[Nphe]RW[N(2-Aminoethyl)Gly]-NH2; linker N-5 via Adipoyl) | – |
| 6.00 | 5.63 | – | < 7.00 | – | 5 | NC(=O)CN1CCNC(=O)CCCC(=O)N[C@@H](Cc2ccccc2)C(=O)N(Cc2ccccc2)CC(=O)N[C@@H](CCCN=C(N)N)C(=O)N[C@@H](Cc2c[nH]c3ccccc23)C1=O (F[Nphe]RW[N(2-Aminoethyl)Gly]-NH2; linker N-5 via Glutaryl) | – |
| – | – | – | – | < 30 | – | N=C(N)NCCC[C@@H]1NC(=O)CN(Cc2ccccc2)C(=O)[C@H](Cc2ccccc2)NC(=O)CCCC(=O)NCCN(CC(N)=O)C(=O)[C@H](Cc2c[nH]c3ccccc23)NC1=O (F[Nphe]RW[N(2-Aminoethyl)Gly]-NH2; linker N-5 via Glutaryl) | Activity [13]: 25% |
| 5.55 | 5.40 | 5.42 | < 7.00 | – | 5 | NC(=O)CN1CCNC(=O)CCC(=O)N[C@@H](Cc2ccccc2)C(=O)N(Cc2ccccc2)CC(=O)N[C@@H](CCCN=C(N)N)C(=O)N[C@@H](Cc2c[nH]c3ccccc23)C1=O (F[Nphe]RW[N(2-Aminoethyl)Gly]-NH2; linker N-5 via Suc) | – |
| – | – | – | – | < 30 | – | N=C(N)NCCC[C@@H]1NC(=O)CN(Cc2ccccc2)C(=O)[C@H](Cc2ccccc2)NC(=O)CCC(=O)NCCN(CC(N)=O)C(=O)[C@H](Cc2c[nH]c3ccccc23)NC1=O (F[Nphe]RW[N(2-Aminoethyl)Gly]-NH2; linker N-5 via Suc) | – |
| 6.66 | 7.79 | 8.06 | < 7.00 | < 30 | 20 | CC(=O)NCC(=O)N[C@@H](Cc1ccccc1)C(=O)N(CC(=O)N[C@@H](CCCNC(=N)N)C(=O)N[C@@H](Cc1c[nH]c2ccccc12)C(=O)NCC(N)=O)Cc1ccccc1 (HELM PEPTIDE1{[ac].G.F.[O=C(CN(Cc1ccccc1)[*:1])[*:2]].R.W.G.[am]}$$$$V2.0) | Stability [12]: Unstable |
| 6.62 | 8.09 | 7.98 | – | < 30 | 20 | CC(=O)NCC(=O)N(CC(=O)N(CC(=O)N[C@@H](CCCNC(=N)N)C(=O)N[C@@H](Cc1c[nH]c2ccccc12)C(=O)NCC(N)=O)Cc1ccccc1)Cc1ccccc1 (HELM PEPTIDE1{[ac].G.[O=C(CN(Cc1ccccc1)[*:1])[*:2]].[O=C(CN(Cc1ccccc1)[*:1])[*:2]].R.W.G.[am]}$$$$V2.0) | Activity [14]: 40%; Stability [12]: Unstable |
| 6.00 | 6.49 | 5.77 | < 7.00 | – | 5 | NC(=O)CN1CCNC(=O)CCCCC(=O)N(Cc2ccccc2)CC(=O)N(Cc2ccccc2)CC(=O)N[C@@H](CCCN=C(N)N)C(=O)N[C@@H](Cc2c[nH]c3ccccc23)C1=O ([Nphe][Nphe]RW[N(2-Aminoethyl)Gly]-NH2; linker N-5 via Adipoyl) | – |
| – | – | – | – | < 30 | – | N=C(N)NCCC[C@@H]1NC(=O)CN(Cc2ccccc2)C(=O)CN(Cc2ccccc2)C(=O)CCCCC(=O)NCCN(CC(N)=O)C(=O)[C@H](Cc2c[nH]c3ccccc23)NC1=O ([Nphe][Nphe]RW[N(2-Aminoethyl)Gly]-NH2; linker N-5 via Adipoyl) | – |
| 5.77 | 6.46 | 5.65 | < 7.00 | – | 5 | NC(=O)CN1CCNC(=O)CCCC(=O)N(Cc2ccccc2)CC(=O)N(Cc2ccccc2)CC(=O)N[C@@H](CCCN=C(N)N)C(=O)N[C@@H](Cc2c[nH]c3ccccc23)C1=O ([Nphe][Nphe]RW[N(2-Aminoethyl)Gly]-NH2; linker N-5 via Glutaryl) | Ratio [4]: 3 |
| – | – | – | – | < 30 | – | N=C(N)NCCC[C@@H]1NC(=O)CN(Cc2ccccc2)C(=O)CN(Cc2ccccc2)C(=O)CCCC(=O)NCCN(CC(N)=O)C(=O)[C@H](Cc2c[nH]c3ccccc23)NC1=O ([Nphe][Nphe]RW[N(2-Aminoethyl)Gly]-NH2; linker N-5 via Glutaryl) | – |
| 6.21 | 5.53 | 5.71 | < 7.00 | < 30 | 5 | N=C(N)NCCC[C@@H]1NC(=O)CN(Cc2ccccc2)C(=O)CN(Cc2ccccc2)C(=O)CCC(=O)NCCN(CC(N)=O)C(=O)[C@H](Cc2c[nH]c3ccccc23)NC1=O ([Nphe][Nphe]RW[N(2-Aminoethyl)Gly]-NH2; linker N-5 via Suc) | – |
